Reference: ChEMBL document CHEMBL4610031, “Design, synthesis and biological evaluation of Proteolysis Targeting Chimeras (PROTACs) as a BTK degraders with improved pharmacokinetic properties” (Bioorg Med Chem Lett, 2020)

How the values were obtained:
[1] = biological target: T1, von Hippel-Lindau disease tumor suppressor/Tyrosine-protein kinase BTK (Homo sapiens, UniProt Q06187+P40337); experiment: Protac activity at VHL/BTK in human NAMALWA cells assessed as induction of BTK protein degradation incubated for 24 hrs by immunoblotting method; assay type: cell-based; details: namalva
Summary of the method: (§1)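 NAMALWA cells were grown in RPMI 1640 with 10% FBS, streptomycin and penicillin at 37 °C, 5% CO2. 2 × 10^6 cells per concentration were treated 24 h, rinsed in cold PBS, and lysed in Tris pH 8.0/deoxycholate/Triton X-100 with protease and phosphatase inhibitors.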
Target sequence in this assay (Q06187 whole entry): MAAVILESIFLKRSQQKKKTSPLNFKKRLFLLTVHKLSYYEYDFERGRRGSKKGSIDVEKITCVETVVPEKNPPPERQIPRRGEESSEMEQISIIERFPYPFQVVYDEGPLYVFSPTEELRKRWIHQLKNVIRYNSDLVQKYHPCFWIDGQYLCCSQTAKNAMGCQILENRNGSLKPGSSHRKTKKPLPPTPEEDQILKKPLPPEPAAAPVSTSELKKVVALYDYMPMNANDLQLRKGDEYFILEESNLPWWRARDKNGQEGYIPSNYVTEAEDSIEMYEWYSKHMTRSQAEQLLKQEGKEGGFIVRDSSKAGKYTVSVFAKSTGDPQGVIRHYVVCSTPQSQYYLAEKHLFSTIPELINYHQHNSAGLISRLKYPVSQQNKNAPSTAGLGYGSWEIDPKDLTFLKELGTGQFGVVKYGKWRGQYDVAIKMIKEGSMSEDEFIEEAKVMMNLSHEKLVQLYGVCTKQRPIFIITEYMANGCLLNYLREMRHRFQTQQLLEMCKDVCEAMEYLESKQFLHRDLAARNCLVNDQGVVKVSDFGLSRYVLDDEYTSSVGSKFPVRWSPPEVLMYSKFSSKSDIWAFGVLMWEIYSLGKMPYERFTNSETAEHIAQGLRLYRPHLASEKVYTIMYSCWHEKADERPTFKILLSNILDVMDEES
Target sequence in this assay (P40337 whole entry): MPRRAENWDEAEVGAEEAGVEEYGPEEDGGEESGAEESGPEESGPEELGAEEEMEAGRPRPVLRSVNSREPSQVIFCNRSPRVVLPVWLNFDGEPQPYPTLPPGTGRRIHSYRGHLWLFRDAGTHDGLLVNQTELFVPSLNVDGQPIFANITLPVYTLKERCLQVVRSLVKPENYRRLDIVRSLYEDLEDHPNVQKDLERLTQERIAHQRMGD

[2] = biological target: T1, von Hippel-Lindau disease tumor suppressor/Tyrosine-protein kinase BTK; experiment: Protac activity at VHL/BTK in human NAMALWA cells assessed as induction of BTK protein degradation incubated for 24 hrs by immunoblotting method relative to control; assay type: cell-based; details: NAMALVA; summary of the method: as §1
Target sequence in this assay (P40337 whole entry partner): as the sequence (P40337 whole entry) above
Target sequence in this assay (Q06187 2-659 limits assumed): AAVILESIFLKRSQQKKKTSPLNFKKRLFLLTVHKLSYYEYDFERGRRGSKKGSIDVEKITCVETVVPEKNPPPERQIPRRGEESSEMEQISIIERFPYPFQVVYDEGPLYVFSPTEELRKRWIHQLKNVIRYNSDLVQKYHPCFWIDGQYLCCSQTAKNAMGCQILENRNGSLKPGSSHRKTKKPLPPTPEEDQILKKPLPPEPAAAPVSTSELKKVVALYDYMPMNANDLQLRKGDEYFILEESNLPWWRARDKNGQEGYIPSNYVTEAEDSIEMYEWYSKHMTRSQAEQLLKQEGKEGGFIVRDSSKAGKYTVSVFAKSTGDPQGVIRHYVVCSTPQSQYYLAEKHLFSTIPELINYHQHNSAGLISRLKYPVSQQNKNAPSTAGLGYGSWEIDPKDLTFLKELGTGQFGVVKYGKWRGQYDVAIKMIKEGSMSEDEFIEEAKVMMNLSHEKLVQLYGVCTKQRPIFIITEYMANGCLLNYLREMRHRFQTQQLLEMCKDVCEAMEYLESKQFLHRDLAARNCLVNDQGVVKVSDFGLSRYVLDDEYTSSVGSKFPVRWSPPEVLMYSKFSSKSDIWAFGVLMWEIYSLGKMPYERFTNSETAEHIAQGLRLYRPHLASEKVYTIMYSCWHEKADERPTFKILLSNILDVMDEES

[3] = AUClast in mouse at 1 mg/kg, iv; assay type: ADME, organism-based; parameters: dose 1 mg/kg, time 0 - last, route intravenous; details: in vivo
[4] = biological target: T2, Protein cereblon/Tyrosine-protein kinase BTK (Homo sapiens, UniProt Q06187+Q96SW2); experiment: Protac activity at CRBN/BTK in human NAMALWA cells assessed as induction of BTK protein degradation incubated for 24 hrs by immunoblotting method; assay type: cell-based; details: namalva; summary of the method: as §1
Target sequence in this assay (Q06187 whole entry): as the sequence (Q06187 whole entry) above
Target sequence in this assay (Q96SW2 whole entry): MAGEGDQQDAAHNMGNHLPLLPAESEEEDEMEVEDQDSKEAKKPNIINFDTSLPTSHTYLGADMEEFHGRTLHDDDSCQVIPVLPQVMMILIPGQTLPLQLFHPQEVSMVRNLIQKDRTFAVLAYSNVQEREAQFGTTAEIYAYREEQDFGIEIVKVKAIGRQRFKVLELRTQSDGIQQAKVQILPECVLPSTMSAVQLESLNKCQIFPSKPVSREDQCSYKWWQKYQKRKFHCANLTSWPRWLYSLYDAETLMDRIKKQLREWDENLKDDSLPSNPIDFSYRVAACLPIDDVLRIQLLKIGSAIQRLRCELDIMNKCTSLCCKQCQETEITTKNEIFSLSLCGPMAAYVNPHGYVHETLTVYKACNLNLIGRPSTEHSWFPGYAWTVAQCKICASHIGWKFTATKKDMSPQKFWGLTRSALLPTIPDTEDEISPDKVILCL

[5] = Tmax in mouse at 1 mg/kg, iv; assay type: ADME, organism-based; details: in vivo
[6] = biological target: T2, Protein cereblon/Tyrosine-protein kinase BTK; experiment: Protac activity at CRBN/BTK in human NAMALWA cells assessed as induction of BTK protein degradation incubated for 24 hrs by immunoblotting method relative to control; assay type: cell-based; details: NAMALVA; summary of the method: as §1
Target sequence in this assay (Q06187 2-659 limits assumed): as the sequence (Q06187 2-659 limits assumed) above
Target sequence in this assay (Q96SW2 whole entry partner): as the sequence (Q96SW2 whole entry) above

| SMILES | DC50 [1] | Emax [2] | AUClast [3] | DC50 [4] | Tmax [5] | Emax [6] |
| --- | --- | --- | --- | --- | --- | --- |
| Cc1ncsc1-c1ccc(CNC(=O)[C@@H]2C[C@@H](O)CN2C(=O)[C@@H](NC(=O)COCCOCCN2CCC(n3nc(-c4ccc(Oc5ccccc5)cc4)c4c(N)ncnc43)CC2)C(C)(C)C)cc1 | 374 nM | 49% | – | – | – | – |
| Nc1ncnc2c1c(-c1ccc(Oc3ccccc3)cc1)nn2C1CCN(CCOCCOCCOc2ccc3c(c2)CN(C2CCC(=O)NC2=O)C3=O)CC1 (configuration not stated) | – | – | 405 ng·h/mL | 7.9 nM | 1.98 min | 95% |
| Nc1ncnc2c1c(-c1ccc(Oc3ccccc3)cc1)nn2C1CCN(CCOCCOCCOc2ccc3c(c2)C(=O)N(C2CCC(=O)NC2=O)C3=O)CC1 (configuration not stated) | – | – | 166 ng·h/mL | 8.3 nM | 1.98 min | 91% |
| Nc1ncnc2c1c(-c1ccc(Oc3ccccc3)cc1)nn2C1CCN(CCOCCOCC(=O)Nc2ccc3c(c2)C(=O)N(C2CCC(=O)NC2=O)C3=O)CC1 (configuration not stated) | – | – | 10.2 ng·h/mL | 6.2 nM | 1.98 min | 99% |

Second part, the compound after the results:

| DC50 [1] | Emax [2] | AUClast [3] | DC50 [4] | Tmax [5] | Emax [6] | SMILES |
| --- | --- | --- | --- | --- | --- | --- |
| > 1000 nM | – | – | – | – | – | Cc1ncsc1-c1ccc(CNC(=O)[C@@H]2C[C@@H](O)CN2C(=O)[C@H](C(C)C)N2Cc3ccccc3C2=O)c(OCCCOCCC(=O)N2CCC(n3nc(-c4ccc(Oc5ccccc5)cc4)c4c(N)ncnc43)CC2)c1 |
| 162 nM | 50% | – | – | – | – | Cc1ncsc1-c1ccc(CNC(=O)[C@@H]2C[C@@H](O)CN2C(=O)[C@H](C(C)C)N2Cc3ccccc3C2=O)c(OCCCCOCCCCN2CCC(n3nc(-c4ccc(Oc5ccccc5)cc4)c4c(N)ncnc43)CC2)c1 |
